Blank lines part the entries; values can stand above or below the compound they belong to.
Tests used:
PDE4D catalytic domain = PDE4D catalytic domain (Homo sapiens, UniProt Q08499); assay: PDEs enzyme assay; assay type: biochemical
Summary of the method: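 Purified PDE4D catalytic domain. Activity was read as hydrolysis of [³H]-cAMP to [³H]-AMP by scintillation proximity assay.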

PDK1 = molecular target: T1, PDK1 (Homo sapiens, UniProt O15530); assay: PDK1 kinase assay; assay type: biochemical; settings: compared with GSK2334470
T1 sequence (O15530 1-556): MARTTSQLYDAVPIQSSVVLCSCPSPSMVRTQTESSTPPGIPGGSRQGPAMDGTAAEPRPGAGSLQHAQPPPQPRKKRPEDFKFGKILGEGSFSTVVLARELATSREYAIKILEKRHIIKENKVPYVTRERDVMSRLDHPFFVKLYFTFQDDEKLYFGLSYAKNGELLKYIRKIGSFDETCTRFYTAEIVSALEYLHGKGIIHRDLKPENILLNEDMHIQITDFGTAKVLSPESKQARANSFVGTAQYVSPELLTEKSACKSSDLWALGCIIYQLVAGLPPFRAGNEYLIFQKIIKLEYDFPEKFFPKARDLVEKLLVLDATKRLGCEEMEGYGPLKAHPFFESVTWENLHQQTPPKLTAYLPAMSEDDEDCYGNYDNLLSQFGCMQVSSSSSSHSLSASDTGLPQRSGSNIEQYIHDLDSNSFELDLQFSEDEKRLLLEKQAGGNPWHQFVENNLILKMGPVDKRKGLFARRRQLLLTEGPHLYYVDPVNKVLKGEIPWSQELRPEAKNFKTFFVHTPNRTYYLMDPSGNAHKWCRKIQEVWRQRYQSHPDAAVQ

[1] = tested on: LPS-stimulated human PBMCs; assay: LPS-induced TNF-α production in human PBMCs; assay type: cell-based; settings: PBMC, read-out: IC50 on LPS-induced production of TNF-α
Summary of the method: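 Purchased human PBMCs (1 × 10⁶/well) in RPMI-1640 with 10% FBS and 2 mM L-glutamine were stimulated with LPS in the presence of test compound. TNF-α production was measured.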

[2] = tested on: LPS-induced RAW264.7 cells; assay: Inflammatory mediators in LPS-induced RAW264.7 cells; assay type: cell-based, murine
Summary of the method: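 RAW264.7 cells in DMEM with 10% FBS at 37 °C and 5% CO₂ were given test compound (100, 30, 10 μM) with LPS (1 μg/mL). Cells were lysed after 3 h for SYBR Green RT-PCR (ΔΔCt). Supernatants were kept for TNF-α and IL-6 ELISA and NO measurement.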

RAW264.7 cells [3] = assay: Cytotoxicity on RAW264.7 cells; assay type: cell-based, murine; settings: 24 h, CCK8
RAW264.7 cells [4] = assay: cAMP and CREB phosphorylation in RAW264.7 cells; assay type: cell-based, murine; settings: for effect on arctigenin-induced phosphorylation of CREB: 10 μM with arctigenin 100 μM
Summary of the method: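 RAW264.7 cells were exposed to test compound for 15 min under LPS (1 μg/mL) induction, or at 100 μM alongside H89 (10 μM) and/or forskolin (10 μM). Lysates were BCA-normalised and run on 10% SDS-PAGE and nitrocellulose, probed overnight at 4 °C, and detected by chemiluminescence. Intracellular cAMP was measured in 0.1 M HCl lysates by direct ELISA. Mean ± SEM, n = 3.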

[5] = tested on: IMQ-induced murine psoriasis; assay: IMQ-induced murine psoriatic skin lesions; assay type: in vivo, BALB/c mice
Summary of the method: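 Female BALB/c mice (6–8 weeks, 20–22 g), dorsal skin shaved, got 62.5 mg daily of […] IMQ cream topically for 7 days; groups (n = 7) were normal, IMQ only, and IMQ plus 5% test compound cream. PASI scored blind by 3 investigators. Read-outs: skin cAMP-specific PDE activity normalised to total protein, Ki-67 immunohistochemistry, serum Luminex 17-plex, skin RT-PCR (ΔΔCt), and skin-cell flow cytometry after collagenase IV digestion. Mean ± SEM.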

[6] = Arctigenin concentration in inflamed skin tissues; assay type: in vivo, mice; settings: topical application
PDE4 = assay: Enzymatic activity of cAMP-specific PDE4 in RAW264.7 cells; assay type: cell-based, murine; settings: RAW264.7 and LPS-stimulated RAW264.7 cells
[7] = cited from earlier work

Chain of PDE4D catalytic domain (Q08499 386-715 limits assumed): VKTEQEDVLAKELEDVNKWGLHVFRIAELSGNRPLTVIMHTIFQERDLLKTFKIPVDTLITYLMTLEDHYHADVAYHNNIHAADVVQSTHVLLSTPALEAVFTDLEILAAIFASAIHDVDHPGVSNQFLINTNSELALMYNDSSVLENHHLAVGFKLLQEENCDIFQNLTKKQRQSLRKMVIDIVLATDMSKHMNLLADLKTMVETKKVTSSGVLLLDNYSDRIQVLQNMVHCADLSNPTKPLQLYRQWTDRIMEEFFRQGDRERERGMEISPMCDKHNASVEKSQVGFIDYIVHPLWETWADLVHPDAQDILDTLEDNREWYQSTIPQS

IC50 (PDE4D catalytic domain): 3.76 ± 0.28 µM
inhibition on PDK1 (PDK1): negligible
concentration in the inflamed skin tissues [6]: 29.67 ± 15.42 μg/g skin samples
SMILES: COc1cc(C[C@H]2C(=O)OC[C@@H]2Cc2ccc(OC)c(OC)c2)ccc1O [Arctigenin]
IC50 [1]: 35.2 ± 6.01 µM
production of TNF-α and IL-6 ([2]; 100, 30, and 10 μM, LPS 24 h, ELISA, dose-dependent): reduce the production of TNF-α and IL-6
mRNA expression level of TNF-α and IL-6 ([2]; LPS 3 h, RT-PCR): decreased the mRNA expression level
iNOS and COX-2 mRNA ([2]; concentration-dependent): downregulated
cytotoxicity (RAW264.7 cells [3]): not associated with the cytotoxicity
phosphorylation of CREB (RAW264.7 cells [4]; 15 min, western blot): led to the phosphorylation of CREB
intracellular cAMP (RAW264.7 cells [4]; 30 min, concentration-dependent): significant elevation of intracellular cAMP
serum IL-10 ([5]; Luminex assay): promote the secretion of IL-10
serum inflammatory cytokines ([5]; Luminex assay): reduce the production of inflammatory cytokines
CCR6 and CXCR3 on CD45+ leukocytes ([5]; flow cytometry): suppressed the protein expression of CCR6 and CXCR3
skin myeloid cells, macrophages, neutrophils, DCs ([5]; flow cytometry): decreased when treated with arctigenin
skin-infiltrated leukocytes, APCs, T cells, γδT cells ([5]; flow cytometry): reduced upon arctigenin treatment
expression of chemokines in inflamed skins ([5]; gene expression): suppress the expression of chemokines
expression of inflammatory cytokines in inflamed tissues ([5]; mRNA level): extensively attenuated
Ki-67 positive staining in the epidermis ([5]; topical 5% arctigenin cream): reduced
activity of cAMP-specific PDEs in skins ([5]; topical 5% arctigenin cream): obviously reversed
cumulative PASI scores ([5]; topical 5% arctigenin cream): decreased the cumulative PASI scores
skin level of cAMP ([5]; topical 5% arctigenin cream): upregulate the skin level of cAMP
splenomegaly (spleen index) ([5]; topical 5% arctigenin cream): ameliorate the concomitant splenomegaly
epidermal thickening ([5]; topical 5% arctigenin cream, H&E): dramatically improved the epidermal thickening
body weight loss ([5]; topical 5% arctigenin cream, daily): significantly reversed the body weight loss
therapeutic effect, topical vs oral ([5]; topical 5% cream vs oral 100 mg/kg): better therapeutic effect
phosphorylation of CREB in skins ([5]; western blot): promote the phosphorylation of CREB
enzymatic activity of PDE4 in cells (PDE4): inhibit the enzymatic activity of PDE4 in the concentration-dependent manner
plasma concentration ([7]; oral administration, several animal species, ref [4], [35]): undetectable
tissue accumulation in brain ([7]; ref [34]): lower than that in intestine, liver, kidney, lung, and heart

SMILES: O=S(=O)(NCCNC/C=C/c1ccc(Br)cc1)c1cccc2cnccc12 [H89, reference compound]
effect on arctigenin-induced phosphorylation of CREB (RAW264.7 cells [4]; 15 min): obviously blocked the effects of arctigenin on phosphorylation of CREB

SMILES: C=C[C@@]1(C)CC(=O)[C@]2(O)[C@@]3(C)[C@@H](O)CCC(C)(C)[C@@H]3[C@H](O)[C@H](OC(C)=O)[C@@]2(C)O1 [forskolin, reference compound]
effect on arctigenin-induced phosphorylation of CREB (RAW264.7 cells [4]; 15 min): further enhance the effects of arctigenin on promoting the phosphorylation of CREB

Reference: paper PMC8463927 (Journal of Advanced Research, 2021)
